Laboratory results: PMC6437634 (Acta Pharmaceutica Sinica. B, 2018)

Columns and labels:
FGFR1 kinase = FGFR1 kinase (Homo sapiens, UniProt P11362); assay: ELISA kinase assay FGFR1; type: biochemical
[1] = In vitro metabolic stability, human liver microsomal intrinsic clearance; type: in vitro ADME; settings: liver microsomes, pH 7.4
Procedure, shortened: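 Human liver microsomes (0.5 mg/mL) were preincubated 5 min at 37 °C with 1 μmol/L test compound in 0.1 mol/L phosphate buffer pH 7.4 with EDTA and MgCl2. NADPH started the reaction. Samples taken at 0, 5, 10 and 30 min at 37 °C were quenched with equal-volume cold acetonitrile and centrifuged. Remaining parent compound was quantified by LC–MS/MS.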

CYP3A4 = CYP3A4 (Homo sapiens, UniProt P08684); assay: CYPs direct inhibition CYP3A4; type: in vitro ADME; settings: liver microsomes, pH 7.4
CYPs = assay: CYP time-dependent inhibition; type: in vitro ADME, human; settings: kobs lower than 200 (10^-4/min) considered no TDI inhibition

FGFR1 kinase, sequence (P11362 22-822): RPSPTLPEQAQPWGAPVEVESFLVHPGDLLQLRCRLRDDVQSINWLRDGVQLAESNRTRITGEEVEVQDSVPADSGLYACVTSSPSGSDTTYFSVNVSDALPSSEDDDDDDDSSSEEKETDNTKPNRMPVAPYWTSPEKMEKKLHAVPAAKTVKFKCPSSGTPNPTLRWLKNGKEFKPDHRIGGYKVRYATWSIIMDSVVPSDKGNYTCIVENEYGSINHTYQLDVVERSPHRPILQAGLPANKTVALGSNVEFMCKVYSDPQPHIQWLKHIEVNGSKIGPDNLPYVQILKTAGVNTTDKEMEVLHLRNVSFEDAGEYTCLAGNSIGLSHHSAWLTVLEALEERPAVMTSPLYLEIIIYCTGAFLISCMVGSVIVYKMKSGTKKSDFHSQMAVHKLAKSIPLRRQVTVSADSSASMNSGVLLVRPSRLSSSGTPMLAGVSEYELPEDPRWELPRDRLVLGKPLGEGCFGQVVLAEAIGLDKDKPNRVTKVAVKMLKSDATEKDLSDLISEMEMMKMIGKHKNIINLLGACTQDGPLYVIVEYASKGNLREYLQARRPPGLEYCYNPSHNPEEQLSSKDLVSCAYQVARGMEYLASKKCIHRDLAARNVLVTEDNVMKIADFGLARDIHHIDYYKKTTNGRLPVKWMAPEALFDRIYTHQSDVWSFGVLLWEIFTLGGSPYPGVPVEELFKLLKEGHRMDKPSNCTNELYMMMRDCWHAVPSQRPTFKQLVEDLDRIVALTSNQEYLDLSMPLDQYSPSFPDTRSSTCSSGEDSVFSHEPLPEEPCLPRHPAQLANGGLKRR
CYP3A4, sequence (P08684 whole entry): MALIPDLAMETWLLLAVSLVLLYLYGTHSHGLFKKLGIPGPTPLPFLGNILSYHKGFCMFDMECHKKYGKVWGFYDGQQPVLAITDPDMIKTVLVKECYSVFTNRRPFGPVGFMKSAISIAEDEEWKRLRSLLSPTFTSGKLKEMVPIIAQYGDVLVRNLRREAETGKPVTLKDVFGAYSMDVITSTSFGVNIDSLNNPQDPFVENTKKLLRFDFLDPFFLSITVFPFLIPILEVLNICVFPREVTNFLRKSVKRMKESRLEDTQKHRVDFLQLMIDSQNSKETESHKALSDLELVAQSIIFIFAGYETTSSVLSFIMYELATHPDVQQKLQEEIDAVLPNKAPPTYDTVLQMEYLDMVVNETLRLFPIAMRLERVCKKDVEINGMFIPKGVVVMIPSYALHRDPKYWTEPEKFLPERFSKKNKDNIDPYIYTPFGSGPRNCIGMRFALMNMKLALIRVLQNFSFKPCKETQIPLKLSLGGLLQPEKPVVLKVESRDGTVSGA

microsomal CLint at 1 μmol/L [1]	inhibition at 20 min, 10 μmol/L (CYP3A4)	FGFR1 enzymatic inhibitory activity (in words) (FGFR1 kinase)	SMILES	further results
			COc1cc(CCc2cnc3ccn(S(=O)(=O)c4ccccc4)c3n2)cc(OC)c1 [Compound 5, 3-(3,5-Dimethoxyphenethyl)-5-(phenylsulfonyl)-5H-pyrrolo[2,3-b]pyrazine]	FGFR1 inhibition ratio (FGFR1 kinase; at 0.1 μmol/L): about 75%
			COc1cc(OC)c(Cl)c(CCc2cnc3ccn(S(=O)(=O)c4ccccc4)c3n2)c1Cl [Compound 7, 3-(2,6-Dichloro-3,5-dimethoxyphenethyl)-5-(phenylsulfonyl)-5H-pyrrolo[2,3-b]pyrazine]	IC50 (FGFR1 kinase): 14 nM
38 µL/min/mg	96%		COc1cc(CCc2cnc3ccn(S(=O)(=O)c4c[nH]cn4)c3n2)cc(OC)c1 [Compound 12, 5-((1H-Imidazol-4-yl)sulfonyl)-3-(3,5-dimethoxyphenethyl)-5H-pyrrolo[2,3-b]pyrazine]	TDI (time-dependent inhibition), CYPs affected (CYPs): No inhibition
212 µL/min/mg	88%	single digit nanomolar activity	COc1cc(CCc2cnc3ccn(S(=O)(=O)c4cn(C)cn4)c3n2)cc(OC)c1 [Compound 20]	
50 µL/min/mg	90%	picomolar range	COc1cc(OC)c(Cl)c(CCc2cnc3ccn(S(=O)(=O)c4c[nH]cn4)c3n2)c1Cl [Compound 29]	TDI (time-dependent inhibition), CYPs affected (CYPs): No inhibition
		decreased dramatically	CCOc1cccc(CCc2cnc3ccn(S(=O)(=O)c4cn(C)cn4)c3n2)c1 [Compound 30, 3-(3-Ethoxyphenethyl)-5-((1-methyl-1H-imidazol-4-yl)sulfonyl)-5H-pyrrolo[2,3-b]pyrazine]	
			COc1cc(CCc2cnc3ccn(S(=O)(=O)c4cn(C)cn4)c3n2)c(F)c(OC)c1 [Compound 32, 3-(2-Fluoro-3,5-dimethoxyphenethyl)-5-((1-methyl-1H-imidazol-4-yl)sulfonyl)-5H-pyrrolo[2,3-b]pyrazine]	IC50 (FGFR1 kinase): 0.4 nM

SMILES	microsomal CLint at 1 μmol/L [1]	inhibition at 20 min, 10 μmol/L (CYP3A4)	FGFR1 enzymatic inhibitory activity (in words) (FGFR1 kinase)	further results
COc1cc(CCc2cnc3ccn(S(=O)(=O)c4cn(CCF)cn4)c3n2)c(F)c(OC)c1 [Compound 33, 3-(2-Fluoro-3,5-dimethoxyphenethyl)-5-((1-(2-fluoroethyl)-1H-imidazol-4-yl)sulfonyl)-5H-pyrrolo[2,3-b]pyrazine]			equipotent enzymatic activity as compound 32	
COc1cc(OC)c(F)c(/C=C/c2cnc3ccn(S(=O)(=O)c4cn(C)cn4)c3n2)c1F [Compound 34, (E)-3-(2,6-Difluoro-3,5-dimethoxystyryl)-5-((1-methyl-1H-imidazol-4-yl)sulfonyl)-5H-pyrrolo[2,3-b]pyrazine]			equipotent enzymatic activity as compound 32	
